Tests used:
[1] = target: T1, ATP-citrate synthase (Rattus norvegicus, UniProt P16638); assay: Inhibition against ATP-citrate lyase in liver; type: tissue-based
T1 sequence (P16638 whole entry): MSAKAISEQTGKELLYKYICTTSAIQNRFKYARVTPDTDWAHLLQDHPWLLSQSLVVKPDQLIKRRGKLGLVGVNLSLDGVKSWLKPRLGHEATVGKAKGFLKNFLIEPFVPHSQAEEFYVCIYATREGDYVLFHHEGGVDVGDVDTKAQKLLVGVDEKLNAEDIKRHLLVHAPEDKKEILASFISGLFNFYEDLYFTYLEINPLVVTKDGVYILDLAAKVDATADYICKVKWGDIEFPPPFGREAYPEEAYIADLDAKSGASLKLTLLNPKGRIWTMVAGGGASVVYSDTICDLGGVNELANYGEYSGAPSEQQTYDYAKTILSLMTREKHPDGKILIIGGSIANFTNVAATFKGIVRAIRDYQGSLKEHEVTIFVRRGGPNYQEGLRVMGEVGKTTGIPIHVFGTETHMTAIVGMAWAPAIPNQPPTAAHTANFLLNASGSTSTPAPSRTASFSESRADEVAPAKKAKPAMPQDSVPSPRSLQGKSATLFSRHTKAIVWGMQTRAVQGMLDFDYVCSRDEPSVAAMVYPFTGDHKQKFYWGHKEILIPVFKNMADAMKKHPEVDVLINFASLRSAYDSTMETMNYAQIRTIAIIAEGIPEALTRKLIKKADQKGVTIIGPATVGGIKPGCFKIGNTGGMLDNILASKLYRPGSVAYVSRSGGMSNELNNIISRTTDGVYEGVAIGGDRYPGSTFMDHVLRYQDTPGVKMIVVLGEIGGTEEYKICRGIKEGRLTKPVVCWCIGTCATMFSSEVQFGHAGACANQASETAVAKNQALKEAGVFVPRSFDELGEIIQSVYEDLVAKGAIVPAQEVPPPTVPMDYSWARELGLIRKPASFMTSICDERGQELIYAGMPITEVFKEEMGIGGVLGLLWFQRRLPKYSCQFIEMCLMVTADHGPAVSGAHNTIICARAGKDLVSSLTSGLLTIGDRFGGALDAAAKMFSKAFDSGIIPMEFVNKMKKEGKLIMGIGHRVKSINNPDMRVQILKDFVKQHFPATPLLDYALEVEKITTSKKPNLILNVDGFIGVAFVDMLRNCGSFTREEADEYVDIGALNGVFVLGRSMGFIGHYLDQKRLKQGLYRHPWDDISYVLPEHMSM
How it was run: (§1)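 Liver citrate lyase activity measured across varying concentrations of homologue. Ki (mM) determined from a Dixon plot.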

[2] = system: Rattus norvegicus; assay: Hypolipidemic activity in rats by evaluating the plasma triacylglycerol level at a dose of 10 mg/kg for seven days; type: functional
How it was run: (§2)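 Male Lewis rats, 150–180 g, fed standard chow ad libitum. Compound given orally as a suspension in 1% aqueous tylose; controls received vehicle. Blood taken from the retrobulbar venous plexus 3 h after dosing. Plasma cholesterol and triacylglycerols measured spectrophotometrically with enzymatic kits.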

[3] = system: Rattus norvegicus; assay: Hypolipidemic activity in rats by evaluating the plasma cholesterol level at a dose of 10 mg/kg for seven days; type: functional; how it was run: as §2
[4] = species on record: Rattus norvegicus; assay: Inhibition of lipid synthesis, by incorporation of 3H20 into 3-beta-hydroxysterols in cultured rat hepatocytes; type: functional; settings: Hepatocyte, read-out: I50
How it was run: (§3)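 Cultured rat hepatocytes incubated with varying concentrations of homologue. 3H2O incorporation into saponified fatty acids and 3-β-hydroxysterols measured. I50 = concentration (mM) giving 50% inhibition.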

[5] = species on record: Rattus norvegicus; assay: Inhibition of lipid synthesis, by incorporation of 3H20 into saponified fatty acids in cultured rat hepatocytes; type: functional; settings: Hepatocyte, read-out: I50; how it was run: as §3
[6] = species on record: Rattus norvegicus; assay: Percent inhibition of lipid synthesis by incorporation of 3H20 into saponified fatty acids in rat; type: functional; parameters: concentration or dose not given beside the values
How it was run: (§4)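 Rats fed for 3 consecutive days a carbohydrate-rich fat-free diet containing analogue (0.1% w/w for core-substituted series; 0.25% w/w for chain-length homologues). 10 mCi 3H2O given ip; liver taken 1 h later. 3H2O incorporation into liver saponified fatty acids and 3-β-hydroxysterols is expressed as % of untreated rats (untreated n = 3 or 4, mean ± SD).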

[7] = target: Peroxisomal bifunctional enzyme (Rattus norvegicus) (UniProt P07896); assay: Liver peroxisomal enoyl-CoA hydratase activity in rats
Peroxisomal bifunctional enzyme (Rattus norvegicus), sequence (P07896 whole entry, looked up): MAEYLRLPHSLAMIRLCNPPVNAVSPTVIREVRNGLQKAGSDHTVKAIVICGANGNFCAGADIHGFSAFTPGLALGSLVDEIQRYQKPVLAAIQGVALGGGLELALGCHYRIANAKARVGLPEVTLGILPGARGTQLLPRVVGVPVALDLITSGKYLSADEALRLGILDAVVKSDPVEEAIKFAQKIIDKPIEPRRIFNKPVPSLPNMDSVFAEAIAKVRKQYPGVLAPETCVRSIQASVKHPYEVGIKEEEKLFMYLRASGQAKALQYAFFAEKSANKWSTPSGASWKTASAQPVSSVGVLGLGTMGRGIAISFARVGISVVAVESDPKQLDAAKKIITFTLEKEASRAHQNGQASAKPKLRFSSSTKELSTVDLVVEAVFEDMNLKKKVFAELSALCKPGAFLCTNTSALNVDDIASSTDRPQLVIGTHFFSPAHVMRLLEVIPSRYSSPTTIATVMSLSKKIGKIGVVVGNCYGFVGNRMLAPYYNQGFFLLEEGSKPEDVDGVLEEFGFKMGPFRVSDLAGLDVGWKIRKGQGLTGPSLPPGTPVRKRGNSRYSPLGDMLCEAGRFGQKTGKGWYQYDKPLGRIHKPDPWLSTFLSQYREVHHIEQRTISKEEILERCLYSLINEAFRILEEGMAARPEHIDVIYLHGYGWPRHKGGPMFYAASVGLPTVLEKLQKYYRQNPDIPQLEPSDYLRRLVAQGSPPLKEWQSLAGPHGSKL

[8] = species on record: Rattus norvegicus; assay: Percent of hypolipidemic activity in rats by evaluating the plasma cholesterol level at 0.1%(w/w) in diet for three days; type: functional
How it was run: (§5)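 Rats treated 3 days with 0.1% (w/w) analogue in diet. Plasma triacylglycerols and cholesterol (mg %) compared with untreated rats (mean ± SD, n = 3).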

[9] = system: Rattus norvegicus; assay: In vivo percent inhibition of lipid synthesis, by incorporation of 3H20 into liver saponified fatty acids in rat, at 0.1%(w/w) in diet for three days; type: functional; settings: values are per cent of control; how it was run: as §4
[10] = species on record: Rattus norvegicus; assay: Percent of hypolipidemic activity in rats by evaluating the plasma triacylglycerol level at 0.1%(w/w) in diet for three days; type: functional; how it was run: as §5
[11] = target: Peroxisomal bifunctional enzyme (Rattus norvegicus) (UniProt P07896); assay: Percent of liver peroxisomal enoyl-CoA hydratase activity in rats
[12] = system: Rattus norvegicus; assay: In vivo lipid synthesis as percent of nontreated control by incorporation of 3H20 into 3-beta-hydroxysterols in rat, at 0.1%(w/w) in diet for three days
[13] = species on record: Rattus norvegicus; assay: Hypolipidemic activity in rats by evaluating the plasma cholesterol level at 0.1%(w/w) in diet for three days
[14] = target: T1, ATP-citrate synthase; assay: Inhibition against ATP-citrate lyase in liver.; type: tissue-based
How it was run: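 Liver ATP-citrate lyase activity was followed across varying inhibitor concentrations, and Ki was derived from a Dixon plot. The methods otherwise refer to an earlier report.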

[15] = target: T1, ATP-citrate synthase; assay: Inhibition against ATP-citrate lyase in rat liver.; how it was run: as §1
[16] = target: Enoyl-CoA hydratase (Rattus norvegicus) (UniProt P07896); assay: Liver peroxisomal enoyl-CoA hydratase activity in rats, at 0.00(w/w) in diet
Enoyl-CoA hydratase (Rattus norvegicus), sequence (P07896 whole entry): as the sequence (P07896 whole entry, looked up) above
How it was run: (§6)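 Hebrew University strain rats, 140–160 g, starved 48 h, then pair-refed for 3 consecutive nights a 15-g meal of high-carbohydrate fat-free powdered diet, with or without analogue mixed into the diet at the stated % (w/w). The morning after the last meal, 10 mCi 3H2O in saline given ip; rats killed 1 h later. Readouts: liver lipid 3H2O incorporation, plasma lipids, peroxisomal enoyl-CoA hydratase, CN-insensitive palmitoyl-CoA oxidation. Mean ± SD, n = 4.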

[17] = target: Enoyl-CoA hydratase (Rattus norvegicus) (UniProt P07896); assay: Liver peroxisomal palmitoyl-CoA oxidation activity in rats, at 0.00(w/w) in diet; how it was run: as §6
[18] = target: Enoyl-CoA hydratase (Rattus norvegicus) (UniProt P07896); assay: Liver peroxisomal palmitoyl-CoA oxidation activity in rats, at 0.15(w/w) in diet; how it was run: as §6
[19] = target: Enoyl-CoA hydratase (Rattus norvegicus) (UniProt P07896); assay: Liver peroxisomal palmitoyl-CoA oxidation activity in rats, at 0.30(w/w) in diet; how it was run: as §6
[20] = species on record: Rattus norvegicus; assay: Inhibition of lipid synthesis, evaluated by incorporation of 3H20 at 0.00(w/w) into liver cholesterol in rat; type: functional
[21] = species on record: Rattus norvegicus; assay: Inhibition of lipid synthesis, evaluated by incorporation of 3H20 at 0.00(w/w) into liver saponified fatty acids in rat; type: functional
[22] = species on record: Rattus norvegicus; assay: Inhibition of lipid synthesis, evaluated by incorporation of 3H20 at 0.15(w/w) into liver cholesterol in rat; type: functional
[23] = species on record: Rattus norvegicus; assay: Inhibition of lipid synthesis, evaluated by incorporation of 3H20 at 0.30(w/w) into liver cholesterol in rat; type: functional
[24] = species on record: Rattus norvegicus; assay: Inhibition of lipid synthesis, evaluated by incorporation of 3H20 at 0.30(w/w) into liver saponified fatty acids in rat; type: functional
[25] = species on record: Rattus norvegicus; assay: Hypolipidemic activity in rats by evaluating the plasma cholesterol level at 0.00 dose (% w/w) in diet; type: functional; how it was run: as §6
[26] = species on record: Rattus norvegicus; assay: Hypolipidemic activity in rats by evaluating the plasma cholesterol level at 0.15 dose (% w/w) in diet; type: functional; how it was run: as §6
[27] = species on record: Rattus norvegicus; assay: Hypolipidemic activity in rats by evaluating the plasma cholesterol level at 0.30 dose (% w/w) in diet; type: functional; how it was run: as §6
[28] = species on record: Rattus norvegicus; assay: Hypolipidemic activity in rats by evaluating the plasma triacylglycerol level at 0.00 (% w/w)in diet; type: functional; how it was run: as §6
[29] = species on record: Rattus norvegicus; assay: Hypolipidemic activity in rats by evaluating the plasma triacylglycerol level at 0.15 (% w/w)in diet; type: functional; how it was run: as §6
[30] = species on record: Rattus norvegicus; assay: Hypolipidemic activity in rats by evaluating the plasma triacylglycerol level at 0.30 (% w/w)in diet; type: functional; how it was run: as §6
[31] = target: T1, ATP-citrate synthase; assay: Inhibition against ATP-citrate lyase in rat liver; type: tissue-based; how it was run: as §1

CC(C)(CCCCCCCCCCCCC(C)(C)CC(=O)O)CC(=O)O
Ki [1]: 46 µM | Hypolipidemic activity [2]: 130% | Activity (mg) [3]: 73% | IC50 [4]: 150 µM | IC50 [5]: 150 µM | Fatty acid synthesis (% of untreated control) [6]: 48% | Activity (uM min-1 mg-1) [7]: 17.5

CC(C)(CCCCCCCCCCCCCCC(C)(C)CC(=O)O)CC(=O)O
Ki [1]: 260 µM | IC50 [4]: 300 µM | IC50 [5]: 300 µM | Fatty acid synthesis (% of untreated control) [6]: 113% | Activity (uM min-1 mg-1) [7]: 5

CC(C)(CCCc1ccc(CCCC(C)(C)CC(=O)O)cc1)CC(=O)O
Activity [8]: 36% | residual activity [9]: 63% | Activity [10]: 84% | Activity (uM min-1 mg-1) [11]: 12 | Incorporation [12]: 65%

CC(C)(CCCCCCCCCCCC(C)(C)CC(=O)O)CC(=O)O
Hypolipidemic activity [2]: 113% | Activity (mg) [3]: 73%

CC(C)(CCCCCCCCCCCCCCCCC(C)(C)CC(=O)O)CC(=O)O
Ki [1]: 320 µM | IC50 [4]: 400 µM | IC50 [5]: 400 µM | Fatty acid synthesis (% of untreated control) [6]: 158% | Activity (uM min-1 mg-1) [7]: 3.5

CC(C)(C/C=C\c1ccc(/C=C/CC(C)(C)CC(=O)O)cc1)CC(=O)O
Activity [8]: 37% | residual activity [9]: 50% | Activity [10]: 25% | Activity (uM min-1 mg-1) [11]: 10.5 | Incorporation [12]: 37%

CC(C)(CCCCCCCCCC(C)(C)CC(=O)O)CC(=O)O
Hypolipidemic activity [2]: 112% | Activity (mg) [3]: 72%

CC(C)(CCCC1CCC(CCCC(C)(C)CC(=O)O)CC1)CC(=O)O (stereo not given)
residual activity [9]: 79% | Activity [10]: 63% | Activity (uM min-1 mg-1) [11]: 14 | Plasma cholesterol [13]: 42 mg % | Incorporation [12]: 71%

CC(C)(CCCCCCCCCCC(C)(C)CC(=O)O)CC(=O)O
Ki [14]: 16 µM | Hypolipidemic activity [2]: 111% | Activity (mg) [3]: 58% | IC50 [4]: 80 µM | IC50 [5]: 80 µM | residual activity [9]: 48% | Fatty acid synthesis (% of untreated control) [6]: 29% | Activity [10]: 49% | Activity (uM min-1 mg-1) [7]: 31 | Activity (uM min-1 mg-1) [11]: 10.7 | Plasma cholesterol [13]: 32 mg % | Incorporation [12]: 40%

CC(C)(CCCCCCCCC(C)(C)CC(=O)O)CC(=O)O
Ki [15]: 56 µM | Hypolipidemic activity [2]: 126% | Activity (mg) [3]: 70% | IC50 [4]: 100 µM | IC50 [5]: 100 µM | Fatty acid synthesis (% of untreated control) [6]: 66% | Activity (uM min-1 mg-1) [7]: 16.3

CC(C)(C/C=C/c1ccc(/C=C/CC(C)(C)CC(=O)O)cc1)CC(=O)O
Activity [8]: 28% | residual activity [9]: 57% | Activity [10]: 41% | Activity (uM min-1 mg-1) [11]: 18.6 | Incorporation [12]: 57%

O=C(O)CC(CCCCCCCCCCC(CC(=O)O)(c1ccccc1)c1ccccc1)(c1ccccc1)c1ccccc1
Activity (umol/mg.of protein. min) (µmol/mg protein/min) [16]: 0.45 | Activity (nmol/mg.of protein. min) (nmol/mg protein/min) [17]: 4.8 | Activity (nmol/mg.of protein. min) (nmol/mg protein/min) [18]: 4.4 | Activity (nmol/mg.of protein. min) (nmol/mg protein/min) [19]: 7.2 | Activity (umol/g.of liver 75.min) [20]: 3.9 µmol/g liver/75 min | Activity (umol/g.of liver 75.min) [21]: 118 µmol/g liver/75 min | Activity (umol/g.of liver 75.min) [22]: 4.3 µmol/g liver/75 min | Activity (umol/g.of liver 75.min) [23]: 3.4 µmol/g liver/75 min | Activity (umol/g.of liver 75.min) [24]: 123 µmol/g liver/75 min | Activity (mg) [25]: 70.5% | Activity (mg) [26]: 70% | Activity (mg) [27]: 58% | Activity (mg) [28]: 131% | Activity (mg) [29]: 127% | Activity (mg) [30]: 101%

CC(C)(CCCCCCC(C)(C)CC(=O)O)CC(=O)O
Ki [31]: 310 µM | IC50 [4]: 200 µM | IC50 [5]: 300 µM | Fatty acid synthesis (% of untreated control) [6]: 80% | Activity (uM min-1 mg-1) [7]: 7.5

CC(C)(C/C=C\c1ccc(/C=C\CC(C)(C)CC(=O)O)cc1)CC(=O)O
Activity [8]: 47% | residual activity [9]: 72% | Activity [10]: 98% | Activity (uM min-1 mg-1) [11]: 4.5 | Incorporation [12]: 97%
